Where two headings read alike, the source gives them in different places.
Columns and labels:
[1] = system: p53^R273H MDA-MB-468 cells; assay: WST-1 cell proliferation assay; format: cell-based, human; details: MDA-MB-468, 24 h or 72 h
[2] = system: p53^R280K MDA-MB-231 cells; assay: WST-1 cell proliferation assay; format: cell-based, human; details: for inhibition of cell proliferation (in words): MDA-MB-231, 24 h or 72 h; for IC50: Homo sapiens, read-out: IC50, inhibition of cell proliferation
WT p53 MCF-7 cells [3] = assay: WST-1 cell proliferation assay; format: cell-based, human; details: MCF-7, 24 h or 72 h; compared to mutant p53 cells
Method in brief: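 WST-1 assay. Test compound in DMSO was added to cells at 40,000 cells/ml, giving 1% DMSO final, and plated at 4,000 cells/well in duplicate; medium-only wells served as background. Incubation was 24 h or 72 h at 37 °C, then WST-1 for 2 h and OD450 read. Proliferation is expressed as % of DMSO control; triplicate experiments. MCF-7 grown in RPMI 1640, MDA-MB-436 in DMEM.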

WT p53 in MCF-7 cells = WT p53 in MCF-7 cells (Homo sapiens, UniProt P04637); assay: Western blot of p53 expression; format: cell-based; details: MCF-7, 6 μM or 12 μM, 24 h
Method in brief: (§1)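 Cells were treated 24 h with 6 μM or 12 μM test compound or DMSO and lysed in NP-40/Tris-Cl pH 8.0 buffer with protease inhibitors. Load on 4–12% SDS-PAGE was 20 μg for MDA-MB-231 and MDA-MB-468 or 50 μg for MCF-7. After PVDF transfer, blots were probed with p53 DO-1 antibody, reprobed for GAPDH as loading control and developed by ECL.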

Log P determination = format: physicochemical; details: octanol/sodium phosphate buffer (pH 7.4)
[4] = target: p53^R273H in MDA-MB-468 cells (Homo sapiens, UniProt P04637, R273H); assay: Western blot of p53 expression; format: cell-based; details: MDA-MB-468, 6 μM or 12 μM, 24 h
Method in brief: as §1

[5] = target: p53^R280K in MDA-MB-231 cells (Homo sapiens, UniProt P04637, R280K); assay: Western blot of p53 expression; format: cell-based; details: MDA-MB-231, 6 μM or 12 μM, 24 h
Method in brief: as §1

WT p53 MCF-7 cells [6] = assay: Annexin V staining; format: cell-based, human; details: MCF-7, 24 h
Method in brief: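 After 24 h exposure to test compound or DMSO, MCF-7 cells (RPMI 1640, 10% FBS, 1% penicillin/streptomycin, 1% L-glutamine) were scraped, PBS-washed and taken up in Annexin V binding buffer. They were stained with fluorochrome-conjugated Annexin V for 15 min at RT in the dark, then PI staining solution was added. Flow cytometry read-out; % Annexin V-positive cells expressed relative to DMSO.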

[7] = system: p53^R280K MDA-MB-231 cells; assay: Annexin V staining; format: cell-based, human; details: MDA-MB-231, 6 μM or 12 μM, 24 h
[8] = system: p53^R273H MDA-MB-468 cells; assay: Annexin V staining; format: cell-based, human; details: MDA-MB-468, 6 μM or 12 μM, 24 h

Structure (SMILES) | inhibition of cell proliferation (in words) [2] | inhibition of cell proliferation / sensitivity (in words) (WT p53 MCF-7 cells [3]) | WT p53 expression (western blot) (WT p53 in MCF-7 cells) | mutant p53 expression (western blot) [4] | mutant p53 expression (western blot) [5] | increase in Annexin V stained cells compared to DMSO (WT p53 MCF-7 cells [6]) | other results
C1C2CC3CC1CC(C2)C3 [adamantane, Adamantane, reference compound] | did not inhibit MDA-MB-231 cells proliferation | did not inhibit MCF-7 cell proliferation |  |  |  |  | inhibition of cell proliferation (in words) [1]: did not inhibit MDA-MB-468 cells proliferation
S=C=NCCC12CC3CC(CC(C3)C1)C2 [Ad-ITC 5, 1-Isothiocyanato-2-(adamantan-1-yl)ethane] |  | did not inhibit MCF-7 cell proliferation | did not decrease WT p53 expression | differential decrease in the expression of mutant p53 | differential decrease in the expression of mutant p53 | did not display any significant increase | logP at 18 h (Log P determination): 4.76; IC50 ([2]; MDA-MB-231, 24 h): 24 to 48 µM; IC50 ([2]; MDA-MB-231, 72 h): 12 to 24 µM
CC(N=C=S)C12CC3CC(CC(C3)C1)C2 (stereo not shown) [Ad-ITC 4, 1-Isothiocyanato-1-(adamantan-1-yl)ethane] | did not show any significant inhibition |  |  |  |  |  | 
CCCC(CN=C=S)C1C2CC3CC(C2)CC1C3 (stereo not shown) [Ad-ITC 10, 2-(1-Isothiocyanatopentan-2-yl)adamantane] | did not show any significant inhibition |  |  |  |  |  | 
O=C1CNC(=S)N1CCC12CC3CC(CC(C3)C1)C2 [Ad-compound 13, 3-(2-(Adamantan-1-yl)ethyl)-2-thioxoimidazolidin-4-one] | did not inhibit the proliferation | did not inhibit MCF-7 cell proliferation | did not decrease WT p53 expression | failed to affect mutant p53 expression | failed to affect mutant p53 expression | did not display any significant increase | increase in Annexin V stained cells compared to DMSO [7]: did not induce significant increase in apoptosis; inhibition of cell proliferation (in words) [1]: did not inhibit MDA-MB-468 cells proliferation; increase in Annexin V stained cells compared to DMSO [8]: did not induce significant increase in apoptosis
S=C=NC1C2CC3CC(C2)CC1C3 (stereo not shown) [Ad-ITC 2, 2-Isothiocyanatoadamantane] | failed to show any significant inhibition of cell proliferation |  |  |  |  |  | 
CC(C)(COC12CC3CC(CC(C3)C1)C2)N=C=S [Ad-ITC 9, 1-(2-Isothiocyanato-2-methylpropoxy)adamantane] | not active in vitro |  |  |  |  |  | 
CC12CC3CC(C)(C1)CC(N=C=S)(C3)C2 [Ad-ITC 11, 1-Isothiocyanato-3,5-dimethyladamantane] | failed to show any significant inhibition of cell proliferation |  |  |  |  |  | 
O=C(CC12CC3CC(CC(C3)C1)C2)N=C=S [Ad-ITC 12, 2-(Adamantan-1-yl)acetyl isothiocyanate] | failed to inhibit the cell proliferation |  |  |  |  |  | 
S=C=NCCOC12CC3CC(CC(C3)C1)C2 [Ad-ITC 8, 1-(2-Isothiocyanatoethoxy)adamantane] | not active in vitro |  |  |  |  |  | logP at 18 h (Log P determination): 4.42
S=C=Nc1ccc(C23CC4CC(CC(C4)C2)C3)cc1 [Ad-ITC 7, 1-(4-Isothiocyanatophenyl)adamantane] | significantly less potent than Ad-ITCs 3, 5, and 6 |  |  |  |  |  | 
S=C=NCC12CC3CC(CC(C3)C1)C2 [Ad-ITC 3, 1-Isothiocyanatomethyladamantane] | dose-dependent activity | remarkably less sensitive | did not decrease WT p53 expression | differential decrease in the expression of mutant p53 | differential decrease in the expression of mutant p53 | did not display any significant increase | increase in Annexin V stained cells compared to DMSO [7]: 2.0-5.1 fold; IC50 ([2]; MDA-MB-231, 24 h): 24 to 48 µM; IC50 ([2]; MDA-MB-231, 72 h): 24 to 48 µM; increase in Annexin V stained cells compared to DMSO [8]: 2.0-5.1 fold
S=C=NC12CC3CC(CC(C3)C1)C2 [Ad-ITC 1, 1-Isothiocyanatoadamantane] | failed to show any significant inhibition of cell proliferation |  | did not decrease WT p53 expression | no depletion | no depletion | did not display any significant increase | increase in Annexin V stained cells compared to DMSO [7]: did not induce significant increase in apoptosis; increase in Annexin V stained cells compared to DMSO [8]: did not induce significant increase in apoptosis
